Active and inactive are the calls of the source. No cut-off for these calls is given here.
Assays:
[1] = system: MDA-MB-231; experiment: Induction of apoptosis in human MDA-MB-231 cells assessed as condensation of nuclei at 0.5 to 2 uM after 48 hrs by Hoechst […] staining based fluorescence microscopy; type: functional, cell-based
Procedure, shortened: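 Cells at 25×10^4 per well were allowed to adhere 24 h, then treated with 0.5, 1 and 2 µM compound for 48 h at 37 °C. After a PBS wash they were stained with Hoechst […] (5 µg/mL) for 30 min at room temperature and washed twice. Nuclear morphology was viewed by fluorescence microscopy (ex 350/em 460 nm).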

[2] = system: A549; experiment: Induction of apoptosis in human A549 cells assessed as early apoptotic cells at 0.5 uM after 24 hrs by Annexin V-FITC/PI dual staining based flow cytometry (reference value: 5.3%); type: functional
[3] = system: A549 (human); experiment: Induction of apoptosis in human A549 cells assessed as late apoptotic cells at 2 uM after 24 hrs by Annexin V-FITC/PI dual staining based flow cytometry (reference value: 6.2%)
[4] = system: MDA-MB-231; experiment: Induction of apoptosis in human MDA-MB-231 cells assessed as necrotic cells at 1 uM after 24 hrs by Annexin V-FITC/PI dual staining based flow cytometry (reference value: 1.9%); type: functional
[5] = system: A549; experiment: Induction of apoptosis in human A549 cells assessed as early apoptotic cells at 1 uM after 24 hrs by Annexin V-FITC/PI dual staining based flow cytometry (reference value: 5.3%); type: functional
[6] = system: A549; experiment: Disruption of mitochondrial membrane potential in human A549 cells at 0.5 to 2 uM after 48 hrs by Rhodamine-123 staining based spectrofluorometry; type: functional
Procedure, shortened: (§1)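 Cells were seeded at 5×10^5 cells/mL overnight and treated with 0.5, 1 and 2 µM compound; the methods say 24 h and the results text says 48 h. Trypsinised cells were washed and stained with rhodamine-123 (2 µM in PBS) for 30 min at room temperature in the dark, washed and read by spectrofluorometer. Data are mean ± SD of three independent experiments.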

[7] = system: A549; experiment: Induction of reactive oxygen species generation in human A549 cells at 0.5 to 2 uM after 48 hrs by carboxy-DCFDA staining based spectrofluorometry relative to control; type: functional
[8] = system: A549; experiment: Cell cycle arrest in human A549 cells assessed as accumulation at G0/G1 phase at 2 uM after 24 to 48 hrs by propidium iodide staining based flow cytometry (reference value: 49.1%); type: functional
Procedure, shortened: (§2)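 Cells were seeded at 1×10^6 per well and treated 24 h later with 0.5, 1 or 2 µM compound; DMSO-treated cells served as control. Methods give harvest at 48 h (floating plus trypsinised cells); the figure legend says 24 h. Cells were fixed in 70% ethanol for 30 min at 4 °C and stained with PI, Triton X-100 and RNase A for 15 min in the dark. 10000 events were counted by flow cytometry.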

[9] = system: MDA-MB-231; experiment: Induction of apoptosis in human MDA-MB-231 cells assessed as necrotic cells at 0.5 uM after 24 hrs by Annexin V-FITC/PI dual staining based flow cytometry (reference value: 1.9%); type: functional
[10] = system: A549; experiment: Cell cycle arrest in human A549 cells assessed as accumulation at G0/G1 phase at 0.5 uM after 24 to 48 hrs by propidium iodide staining based flow cytometry (reference value: 49.1%); type: functional; procedure, shortened: as §2
[11] = system: A549; experiment: Cell cycle arrest in human A549 cells assessed as accumulation at G0/G1 phase at 1 uM after 24 to 48 hrs by propidium iodide staining based flow cytometry (reference value: 49.1%); type: functional; procedure, shortened: as §2
[12] = system: MDA-MB-231; experiment: Induction of apoptosis in human MDA-MB-231 cells assessed as necrotic cells at 2 uM after 24 hrs by Annexin V-FITC/PI dual staining based flow cytometry (reference value: 1.9%); type: functional
[13] = system: MDA-MB-231; experiment: Induction of apoptosis in human MDA-MB-231 cells assessed as viable cells at 1 uM after 24 hrs by Annexin V-FITC/PI dual staining based flow cytometry (reference value: 91%); type: functional; conditions: MDA-MB-231, 24 h, read-out: Activity
[14] = system: MDA-MB-231; experiment: Cell cycle arrest in human MDA-MB-231 cells assessed as accumulation at G2/M phase at 0.5 uM after 24 to 48 hrs by propidium iodide staining based flow cytometry (reference value: 20.2%); type: functional; procedure, shortened: as §2
[15] = system: A549; experiment: Cell cycle arrest in human A549 cells assessed as accumulation at S phase at 0.5 uM after 24 to 48 hrs by propidium iodide staining based flow cytometry (reference value: 18.3%); type: functional; procedure, shortened: as §2
[16] = system: MDA-MB-231; experiment: Cytotoxicity against human MDA-MB-231 cells assessed as inhibition of colony formation after 24 hrs by methylene blue staining-based assay; type: functional, cell-based
Procedure, shortened: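 Clonogenic assay. Cells were plated at 500 per well and allowed to adhere 24 h. Compound was added at 0.1, 1 and 10 µM for 24 h, then medium was replaced and cells grown a further 14 days. Colonies were fixed with 4% paraformaldehyde, stained with 0.5% methylene blue in PBS for 30 min, rinsed and photographed.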

[17] = system: A549; experiment: Induction of apoptosis in human A549 cells assessed as necrotic cells at 1 uM after 24 hrs by Annexin V-FITC/PI dual staining based flow cytometry (reference value: 5.2%); type: functional
[18] = system: A549 (human); experiment: Induction of apoptosis in human A549 cells assessed as early apoptotic cells at 2 uM after 24 hrs by Annexin V-FITC/PI dual staining based flow cytometry (reference value: 0.3%)
[19] = system: A549; experiment: Induction of apoptosis in human A549 cells assessed as viable cells at 0.5 uM after 24 hrs by Annexin V-FITC/PI dual staining based flow cytometry (reference value: 85%); type: functional; conditions: A549, 24 h, read-out: Activity
[20] = system: MDA-MB-231; experiment: Cell cycle arrest in human MDA-MB-231 cells assessed as accumulation at S phase at 2 uM after 24 to 48 hrs by propidium iodide staining based flow cytometry (reference value: 4.6%); type: functional; procedure, shortened: as §2
[21] = system: A549; experiment: Cytotoxicity against human A549 cells assessed as growth inhibition after 72 hrs by MTT assay; type: functional, cell-based; conditions: A549, 72 h
Procedure, shortened: (§3)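 Cells in RPMI 1640 (PC-3, A549, MDA-MB-231) or DMEM (U87MG, MCF-7) with 10% FBS, passages 4-10, were seeded at 3000-5000 per well and left 24 h. Compounds in DMSO/medium were added for 72 h; DMSO served as control. MTT (5 mg/mL) was added for 4 h and formazan dissolved in DMSO. Absorbance was read at 570 nm minus 630 nm. % inhibition was taken versus DMSO, with IC50 by probit; mean ± SD of three experiments in triplicate.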

[22] = system: MDA-MB-231; experiment: Disruption of mitochondrial membrane potential in human MDA-MB-231 cells at 0.5 to 2 uM after 48 hrs by Rhodamine-123 staining based spectrofluorometry; type: functional; procedure, shortened: as §1
[23] = system: MDA-MB-231; experiment: Induction of apoptosis in human MDA-MB-231 cells assessed as late apoptotic cells at 1 uM after 24 hrs by Annexin V-FITC/PI dual staining based flow cytometry (reference value: 6.2%); type: functional
[24] = Cytotoxicity against human PC3 cells assessed as growth inhibition after 72 hrs by MTT assay; type: functional, cell-based; conditions: PC-3, 72 h; procedure, shortened: as §3
[25] = system: A549; experiment: Cell cycle arrest in human A549 cells assessed as accumulation at G2/M phase at 1 uM after 24 to 48 hrs by propidium iodide staining based flow cytometry (reference value: 22.3 to 31%); type: functional; procedure, shortened: as §2

Compound: O=C1c2ccccc2Nc2ccccc2N1Cc1cn(Cc2ccccc2)nn1
- Activity [1]: Active
- Activity [2]: 9.4%
- Activity [3]: 15.6%
- Activity [4]: 1.4%
- Activity [5]: 14.5%
- Activity [6]: 15%
- fold change (FC) [7]: 1.8
- Activity [8]: 34.7%
- Activity [9]: 2.5%
- Activity [10]: 42.8%
- Activity [11]: 39.8%
- Activity [12]: 2.5%
- viability at 1 µM [13]: 73%
- Activity [14]: 22.3%
- Activity [15]: 19.5%
- inhibition [16]: Dose-dependent effect
- Activity [17]: 1.9%
- Activity [18]: 19.3%
- viability at 0.5 µM [19]: 75%
- Activity [20]: 5.5%
- IC50 [21]: 0.71 µM
- Activity [22]: 20%
- Activity [23]: 11.5%
- IC50 [24]: 4.21 µM
- Activity [25]: 43.6%

Reference: ChEMBL document CHEMBL3763097, “Synthesis and biological evaluation of 5,10-dihydro-11H-dibenzo[b,e][1,4]diazepin-11-one structural derivatives as anti-cancer and apoptosis inducing agents” (Eur J Med Chem, 2016)
